Measurements gathered from unrelated publications.
Protocols differ between the studies behind these lines.
Target: Insulin receptor-related protein (INSRR, Homo sapiens, UniProt P14616)

Compound	assay	setting	quantity	value
Cn1cncc1[C@](O)(COc1ccc(C#N)cc1-c1ccc(OC(F)(F)F)cc1)c1ccc(C#N)cc1	cell-free assay, competition with immobilised ligand	1 µM	remaining binding	93%
C#Cc1n[nH]c2c(-c3cn(C(C)c4ccccn4)c(=O)[nH]c3=O)cc(F)cc12 (centres unmarked)	enzyme activity, inhibitor	1 µM	inhibition	0.7%
Cc1nn(C)cc1-c1nc2c(N3CCN(Cc4ccc(Cl)cc4)CC3)c(Cl)cnc2[nH]1	binding, competition with immobilised ligand	1 µM	remaining binding	100%
COc1ncccc1-c1cnn2ccc(N3CCN(C(=O)OC(C)C)CC3)nc12	binding, competition with immobilised ligand	1 µM	remaining binding	96%
CC(C)(C)c1cc(C=C(C#N)C#N)cc(Br)c1O	enzyme activity, inhibitor	0.5 µM	remaining activity	103%
COc1cc(Nc2ncc(F)c(Nc3ccc4c(n3)NC(=O)C(C)(C)O4)n2)cc(OC)c1OC	binding, competition with immobilised ligand	10 µM	inhibition	53%
C#Cc1n[nH]c2c(-c3cn([C@@H](C)c4ccccc4)c(=O)[nH]c3=O)cc(F)cc12	enzyme activity, inhibitor	0.1 µM	inhibition	6.9%
Cn1cc(-c2cc(F)cc(N3CCn4c(cc5c4CCCC5)C3=O)c2CO)cc(Nc2ccc(N3CCN(C4COC4)CC3)cn2)c1=O	enzyme activity, inhibitor	0.1 µM	inhibition	15%
O=c1[nH]c2ccccc2n1C1CCN(Cc2ccc(-c3[nH]c4cc5ncnc5cc4nc3-c3ccccc3)cc2)CC1	cell-free assay	0.5 µM	remaining signal	101%
Nc1ncc(-c2nc(N3CCOCC3)nc(N3CCOCC3)n2)c(C(F)F)n1	binding, competition with immobilised ligand	10 µM	remaining binding	80%
Cn1cc(-c2cccc(N3CCc4c(sc5c4CC(C)(C)C5)C3=O)c2CO)cc(Nc2ccncn2)c1=O	enzyme activity, inhibitor	1 µM	inhibition	2%
